The record followed here is ChEMBL document CHEMBL5344432, “Identification of a Dual Autophagy and REV-ERB Inhibitor with in Vivo Anticancer Efficacy” (J Med Chem, 2024).

Converted amounts (≈) assume the structure as drawn. Where only a bound is given, the exact number is not on record here.

One series relates to BT-474. Kind of series: Cytotoxicity against human BT-474 cells. It counts as functional. A digest of the protocol:
(§1)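 BT-474 breast cancer cells and nontumorigenic HMECs treated 48 h with concentrations up to 30 μM. CC50 derived from concentration–response viability plots. Values >30 μM assigned when viability fell by less than 50% of vehicle at 30 μM. Mean ± SEM, n ≥ 3.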

For another series, the system named is HMEC. Kind of series: (§2) Cytotoxicity against HMECs. It counts as toxicity, cell-based. The settings on record: human, hmec. A digest of the protocol: as §1
Series [1] is described as follows: Metabolic stability in mouse liver microsomes assessed as parent compound remaining preincubated for 15 mins followed by NADPH addition and measured after 1 hr by LC-MS/MS analysis. The format is ADME, Microsome. Conditions: time 75 min, read-out: Stability. The method, boiled down: (§3)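 Microsomal stability assessed in mouse, human, rat or dog liver microsomes with NADPH cofactor. Half-life and percent parent remaining at 60 and 120 min reported. Mean of at least two independent experiments, each in two technical replicates.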

A short description of series [2]: Aqueous kinetic solubility of the compound in PBS at pH 7.4 at 250 uM incubated for 24 hrs by UPLC/MS analysis. The format is physicochemical. Conditions: read-out: Kinetic_solubility. The method, boiled down: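 Kinetic solubility measured in phosphate-buffered saline, pH 7.4. Mean of at least two independent experiments, each run in two technical replicates.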

Series [3] is described as follows: Metabolic stability in mouse liver microsomes assessed as half life preincubated for 15 mins followed by NADPH addition and measured after 1 to 2 hrs by LC-MS/MS analysis. It counts as ADME, Microsome. Conditions: time 75-135 min; for half-life: liver microsomes; for t1/2: microsomes. The method, boiled down:
as §3

The nature of series [4]: Metabolic stability in mouse liver microsomes assessed as half life preincubated for 15 mins followed by UDPGA addition and measured after 2 hrs by LC-MS/MS analysis. The format is ADME, Microsome. The settings on record: time 135 min. The method, boiled down: (§4)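 Mouse and human liver microsomes incubated with UDPGA cofactor. Half-life and percent parent remaining at 120 min reported. Mean of at least two independent experiments, each in two technical replicates.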

Series [5] is described as follows: Metabolic stability in human liver microsomes assessed as percent compound remaining preincubated for 15 mins followed by UDPGA addition and measured after 2 hrs by LC-MS/MS analysis.
The nature of series [6]: Metabolic stability in mouse liver microsomes assessed as parent compound remaining preincubated for 15 mins followed by NADPH addition and measured after 2 hrs by LC-MS/MS analysis. It counts as ADME, Microsome. The settings on record: time 135 min, read-out: Stability. The method, boiled down:
as §3

Series [7] is described as follows: Metabolic stability in human liver microsomes assessed as half life preincubated for 15 mins followed by NADPH addition and measured after 1 to 2 hrs by LC-MS/MS analysis. It counts as ADME, Microsome. The settings on record: liver microsomes, time 75-135 min. The method, boiled down: as §3
A short description of series [8]: Metabolic stability in human liver microsomes assessed as parent compound remaining preincubated for 15 mins followed by UDPGA addition and measured after 2 hrs by LC-MS/MS analysis. The format is ADME, Microsome. Conditions: time 135 min, read-out: Stability. A digest of the protocol: as §4
Series [9] is described as follows: Metabolic stability in human liver microsomes assessed as parent compound remaining preincubated for 15 mins followed by NADPH addition and measured after 2 hrs by LC-MS/MS analysis. Conditions: time 135 min, read-out: Stability. The format is ADME, Microsome. The method, boiled down:
as §3

Series [10] in a line: Metabolic stability in mouse liver microsomes assessed as half-life preincubated for 15 mins followed by UDPGA addition and measured after 2 hrs by LC-MS/MS analysis.
The nature of series [11]: Metabolic stability in human liver microsomes assessed as parent compound remaining preincubated for 15 mins followed by NADPH addition and measured after 1 hr by LC-MS/MS analysis. It counts as ADME, Microsome. The settings on record: time 75 min, read-out: Stability. A digest of the protocol: as §3
Series [12] can be described thus: Metabolic stability in rat liver microsomes assessed as parent compound remaining preincubated for 15 mins followed by NADPH addition and measured after 1 to 2 hrs by LC-MS/MS analysis. The format is ADME, Microsome. Conditions: time 75-135 min. The method, boiled down:
as §3

The nature of series [13]: Metabolic stability in dog liver microsomes assessed as half life preincubated for 15 mins followed by NADPH addition and measured after 1 to 2 hrs by LC-MS/MS analysis. It counts as ADME, Canis lupus familiaris, Microsome. The settings on record: time 75-135 min. The method, boiled down: as §3
Series [14] in a line: as §2. The format is toxicity, cell-based, HMEC. Conditions: human, HMEC cells. A digest of the protocol: as §1
The nature of series [15]: Metabolic stability in rat liver microsomes assessed as half life preincubated for 15 mins followed by NADPH addition and measured after 1 to 2 hrs by LC-MS/MS analysis. It counts as ADME, Microsome. The settings on record: liver microsomes, time 75-135 min. The method, boiled down:
as §3

A short description of series [16]: Metabolic stability in dog liver microsomes assessed as parent compound remaining preincubated for 15 mins followed by NADPH addition and measured after 1 to 2 hrs by LC-MS/MS analysis. Conditions: time 75-135 min. The format is ADME, Canis lupus familiaris, Microsome. The method, boiled down: as §3

Regarding `CN1CCC(Cc2cccc(CNC3(c4ccc(F)c(Cl)c4)CCCC3)c2)CC1`, the cytotoxic concentration (CC50) in the series with BT-474 was 3.61 µM; with HMEC, 21.9 µM. In addition, the remaining at 1 h in series [1] was determined as 53%. Also, the solubility kinetic at 24 h, 250 µM in series [2] amounted to 249 µM (≈ 103 µg/mL). In series [3], the half-life is more than 1 h.
For `CN1CCC(Cc2cc(CNC3(c4ccc(F)cc4)CCCC3)c(F)cc2F)CC1`, the cytotoxic concentration (CC50) in the series on BT-474 worked out at 3.11 µM; in the series on HMEC, 20.4 µM. Further, the half-life in series [4] and in [7] was more than 2 h each time. In series [5], the percent compound remaining at 2 h was determined as 95%. For the same molecule, the remaining at 2 h came to 34% in series [6], 95% in series [8] and 52% in series [9]. The remaining at 1 h was 58% in series [1] and 76% in series [11]. Besides, the solubility kinetic at 24 h, 250 µM in [2] stood at 228 µM (≈ 95 µg/mL). Moreover, the t1/2 at 2 h in series [10] was more than 2 h. The t1/2 in [3] turned out to be 1.33 h.
As for `CN1CCC(Cc2cccc(CNC3(c4ccc(F)cc4Cl)CCCC3)c2)CC1`, the CC50 in the series with BT-474 is 4.25 µM; in the series on HMEC it was 21 µM. Moreover, the solubility kinetic at 24 h, 250 µM in [2] was determined as 220 µM (≈ 91.3 µg/mL). The t1/2 in [3] was 0.183 h.
Consider `CN1CC2(CC(Cc3cccc(CNC4(c5ccc(F)cc5)CCCC4)c3)C2)C1`, for which the 50% cytotoxic concentration (CC50) in the series with BT-474 was 4.83 µM; in series [14], more than 30 µM. For the same molecule, the half-life was more than 2 h in series [4], more than 2 h in series [7] and more than 1 h in series [15]. Besides, the Stability in series [12] worked out at 64%. Further, the t1/2 turned out to be 0.883 h in [13] (microsomes) and 1.92 h in series [3]. Further, the remaining at 2 h in [6] is 49%; in series [8], 95%; in [9], 66%. The remaining at 1 h in [1] is 70%; in [11], 82%. Further, the solubility kinetic at 24 h, 250 µM in series [2] turned out to be 232 µM (≈ 91.1 µg/mL). In addition, in [10], the t1/2 at 2 h is more than 2 h.
Turning to `CN1CCC(Cc2cccc(CNC3(c4ccc(F)c(O)c4)CCCC3)c2)CC1`, the figures for the CC50 (in the series with BT-474; in series [14]) were 11.7 µM and more than 30 µM, respectively. The half-life in [4], in [7] and in series [3] was more than 2 h in each case. Besides, in series [5], the percent compound remaining at 2 h amounted to 95%. Further, the remaining at 2 h in series [6] was 63%; in series [8], more than 95%; in [9], 71%. The values for the remaining at 1 h in series [1] and in [11] were 80% and 84%, respectively. The solubility kinetic at 24 h, 250 µM in [2] is more than 250 µM. For the same molecule, the t1/2 at 2 h in [10] was more than 2 h.
Take `CN1CC2(CC(Cc3cccc(CNC4(c5ccc(F)c(F)c5)CCCC4)c3)C2)C1`: the results for the cytotoxic concentration (CC50) in the series on BT-474 and with HMEC were 2.99 µM and 14.8 µM, respectively. Moreover, the remaining at 2 h in series [6] was 32%; in series [9], 65%. The half-life in [7] was more than 2 h. Besides, the remaining at 1 h is 56% in series [1] and 84% in series [11]. Further, in [2], the solubility kinetic at 24 h, 250 µM worked out at 226 µM (≈ 92.8 µg/mL). Also, in [3], the t1/2 came out at 1.25 h.
Consider `CN1CCC(Cc2cc(CNC3(c4ccc(F)cc4)CCCC3)ccc2Cl)CC1`, for which the results for the half-maximal cytotoxic concentration (CC50) with BT-474 and with HMEC were 2.34 µM and 15.4 µM, respectively. For the same molecule, the remaining at 2 h in series [6] was 29%. Also, in series [1], the remaining at 1 h came out at 51%. The solubility kinetic at 24 h, 250 µM in [2] is 216 µM (≈ 89.6 µg/mL). Further, the t1/2 in series [3] is 0.933 h.
As to `Fc1ccc(C2(NCc3cc(CC4CCNCC4)ccc3F)CCCC2)cc1`, the half-maximal cytotoxic concentration (CC50) was 2.29 µM in the series with BT-474 and 17.2 µM in the series with HMEC. For the same molecule, the half-life in series [4] was more than 2 h; in [13] (liver microsomes), more than 1 h; in series [7] it was more than 2 h; in series [15], more than 1 h; in [3], more than 2 h. In addition, the Stability in series [12] stood at 75%; in [16] it was 83%. The remaining at 2 h turned out to be 74% in [6], 95% in series [8] and 54% in series [9]. Moreover, the remaining at 1 h was 82% in series [1] and 75% in [11]. In series [2], the solubility kinetic at 24 h, 250 µM was 245 µM (≈ 94.2 µg/mL). Further, the t1/2 at 2 h in series [10] is more than 2 h.
